# TAAR1 ag – agonists of human TAAR1; activation, % at 3 µM; AID 624467; Q96RJ0; hit rate 0.99% among 360,000; CHO RD-HGA16 TAAR1, Fluo-8 calcium fluorescence; vehicle wells 0%, saturating PEA agonist 100%;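 active = activation above the mean activation of all test compounds in the run plus 3 SD, cut at about 38% in these data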
# Target sequence (Q96RJ0 whole entry, looked up): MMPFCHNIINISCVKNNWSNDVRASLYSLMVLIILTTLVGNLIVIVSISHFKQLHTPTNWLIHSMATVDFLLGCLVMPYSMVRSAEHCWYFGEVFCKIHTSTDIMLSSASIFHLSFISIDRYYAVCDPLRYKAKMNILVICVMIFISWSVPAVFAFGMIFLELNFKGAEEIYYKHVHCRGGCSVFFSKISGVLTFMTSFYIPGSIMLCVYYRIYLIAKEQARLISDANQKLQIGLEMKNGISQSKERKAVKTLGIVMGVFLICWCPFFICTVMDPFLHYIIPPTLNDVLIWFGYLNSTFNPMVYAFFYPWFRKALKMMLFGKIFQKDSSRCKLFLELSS
#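 System: CHO-derived RD-HGA16 cells with stable Gα16 and human TAAR1 / Times: 17-24 h plating, Fluo-8 75 min 37 °C, 30 min RT / Technique: calcium-sensitive Fluo-8 signal, excitation 470-495, emission 515-575 nm / Measure: % activation relative to PEA EC100 response / Benchmarks: DMSO and PEA EC100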
# OX1R antag-1 – antagonists of human orexin 1 receptor | CHO/OX1R cells, Fluo-8 calcium fluorescence, orexin A | inhibition, % at 5 µM | hit rate 0.43% among 330,000 | AID 434989;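 active = inhibition above its plate's threshold, mean inhibition of all tested compounds on the plate plus 3 SD, cut at about 37% in these data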;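 also: 0% = orexin A challenge wells and 100% = SB-334867-A antagonist wells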
# OX1R antag-2 – antagonists of human orexin 1 receptor (OX1R); OX1R-expressing cells, FRET antagonist read-out; inhibition, % at 6.6 µM; hit rate 1.8% among 330,000; in the data active = inhibition mostly above about 38%, no sharp cut-off; inactive = mostly below about 40%;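 also: 0% = agonist challenge alone and 100% = reference antagonist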
# GPR7 antagonist – human neuropeptides B/W receptor 1 antagonism; P48145; GPR7-expressing cells, fluorescence antagonist assay; inhibition, % at 4.4 µM; hit rate 1.1% among 290,000; AID 1861; in the data active = inhibition above about 16%, passing the limit was not always enough;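 also: cells stimulated with the agonist NPW; 0% = agonist with vehicle and 100% = vehicle without agonist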
# Target sequence (P48145 whole entry, looked up): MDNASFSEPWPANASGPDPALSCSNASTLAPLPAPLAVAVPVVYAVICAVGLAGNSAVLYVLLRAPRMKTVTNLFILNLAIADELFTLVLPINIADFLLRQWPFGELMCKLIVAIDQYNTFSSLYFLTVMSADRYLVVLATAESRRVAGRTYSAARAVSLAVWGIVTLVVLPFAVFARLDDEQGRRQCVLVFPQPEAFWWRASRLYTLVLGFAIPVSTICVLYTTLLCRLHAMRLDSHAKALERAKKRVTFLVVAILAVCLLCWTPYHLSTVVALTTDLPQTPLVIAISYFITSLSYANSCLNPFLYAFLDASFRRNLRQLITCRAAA
# CHO parental Ca – counter-screen for OX1R antagonists: effect in parental CHO cells | parental CHO-K1, ATP-induced calcium, Fluo-8 fluorescence | inhibition, % at 5.6 µM | hit rate 0.63% among 330,000 | AID 463079;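 active = inhibition above that plate's mean sample inhibition plus 3 SD, cut at about 26% in these data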;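 also: 0% = ATP-challenged DMSO wells and 100% = DMSO wells without ATP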
#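 test system = CHO parental line | reagent = ATP stimulus | measured by = intracellular calcium via Fluo-8 no-wash fluorescent dye | control set = ATP and no-ATP DMSO wells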
# TAAR1 antagonist – human TAAR1 antagonism. Q96RJ0. CHO RD-HGA16 TAAR1, Fluo-8 calcium fluorescence, antagonist. inhibition, % at 3 µM. hit rate 1.5% among 360,000. AID 624466;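 active = inhibition above a per-plate cutoff, the mean inhibition of test compounds on that plate plus 3 SD, cut at about 49% in these data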;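 also: 0% = DMSO plus EC80 beta-PEA response and 100% = DMSO alone without agonist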
#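 Assay system: RD-HGA16 CHO cells with stable hTAAR1 and Gα16 / Reagent: EC80 β-phenethylamine stimulus / Doses: 3 µM, single point / Timing: dye loading 75 min at 37 °C, then 30 min room temperature / Measured by: Fluo-8 intracellular calcium dye fluorescence, real-time kinetic reads / Controls: vehicle wells and EC80 agonist wells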
# OX1R Fluo8 conf – OX1R (human) antagonism, confirmed; shares compounds with OX1R antag-1; CHO/OX1R cells, orexin A calcium Fluo-8 fluorescence; inhibition, % at 5 µM; hit rate 38% among 1,100; in the data active = inhibition above about 29%;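 also: 0% = agonist challenge alone and 100% = reference antagonist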
# CHO Ca triplic – counter-screen for OX1R antagonists: effect in parental CHO cells; shares compounds with OX1R antag-1; inhibition, % at 5.6 µM; hit rate 9.3% among 1,100; parental CHO-K1, ATP-induced calcium, Fluo-8 fluorescence;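 active = inhibition above a per-plate limit, the mean inhibition of that plate's test compounds plus 3 SD, cut at about 25% in these data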;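 also: 0% = ATP challenge with DMSO and 100% = DMSO without ATP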
# * = called active by the depositor; x = not tested or not shown. Rows were chosen to be rich in hits. Some 4.5% of all compounds tested hit in one or more screens of this group.
SMILES,TAAR1 ag,OX1R antag-1,OX1R antag-2,GPR7 antagonist,CHO parental Ca,TAAR1 antagonist,OX1R Fluo8 conf,CHO Ca triplic
Cc1cccc(CC(Cc2nc3ccccc3[nH]2)c2nc3ccccc3[nH]2)c1 (stereo unspecified),14,36,7,13,16,52*,19,-4
Cc1ccc(OCCC(=O)OCC(=O)c2ccc3c(c2)NC(=O)CO3)cc1,9,35,-1,x,12,21,8,-1
Cn1c(CCCOc2ccc(Cl)cc2Cl)nnc1SCC(=O)Nc1nccs1,12,38,14,-4,3,6,7,-5
O=C(CCNC(=O)c1ccc(Br)o1)NC1CCCC1,5,23,2,9,-5,8,7,-18
CCC(CC(C)(C)O)C(=O)NNC(=S)Nc1ccccc1 (stereo unspecified),3,-5,21,-6,-2,-1,x,x
CC(C)[C@H](NC(=O)OCc1ccccc1)C(=O)OCC(=O)NCCc1ccccc1,10,-15,24,-9,-11,16,x,x
O=C(c1ccc([N+](=O)[O-])s1)N1CCc2ccccc21,-3,-5,7,2,-1,-10,x,x
CCN(c1ccccc1)S(=O)(=O)c1ccc(OC)c(NC(=O)Cc2ccccc2OC)c1,1,8,22,x,-7,-10,x,x
CC(=O)Nc1ccc(/C(C)=N/Nc2nc(Nc3cccc4ccccc34)nc(N3CCOCC3)n2)cc1,50*,40*,24,17,11,52*,1,-6
CC1(Oc2cccnc2Cl)CCN(Cc2ccc(OC(F)(F)F)cc2)C1 (stereo unspecified),-2,x,x,x,x,5,x,x
CCN(CC)c1ccc(/C=N\NC(N)=O)cc1,1,32,17,-11,9,2,1,2
C1=CCN(Cc2ccccc2)C1,1,6,13,-6,11,-13,x,x
COCC1CCN(C(=O)c2cc(COc3ccccc3SC)on2)C1 (stereo unspecified),1,-27,20,-19,-18,-30,x,x
N=C1/C(=C\c2coc3ccc(O)cc3c2=O)C(=O)N=C2SC=CN12,48*,32,16,-3,21,41,26,30*
Cc1ccc(S(=O)(=O)Nc2ccc(C(=O)Nc3ccncc3)cc2)cc1,1,-2,24,5,-5,-18,x,x
O=C(NCc1ccccc1)c1cccc(COc2cc(Cl)ccc2Cl)c1,6,-25,48,-9,-21,5,x,x
COC(=O)c1cc2ccccc2oc1=O,4,-21,31,-9,-4,-13,x,x
COc1cccc(CNC(=O)c2cccc(S(=O)(=O)N3CCN(c4ccc(F)cc4)CC3)c2)c1,21,24,22,x,12,26,26,3
CCOCCCN(CC(=O)NC1CCCC1)C(=O)C(=O)Nc1ccc2c(c1)OCCO2,-1,-12,4,12,-4,-4,x,x
COc1ccc(Br)c(C(=O)NCC2CCCCC2)c1,-3,-24,-2,1,-13,8,x,x
CCOc1ccc(-c2nnc(SCC(=O)Nc3ccc4c(c3)c3ccccc3n4CC)n2N)cc1,3,-17,13,7,-19,6,x,x
COc1ccc(NC(=O)CCc2nc(-c3ccc(C)cc3)no2)cc1Cl,24,34,56,-15,16,13,5,6
Cc1cc(C(=O)CSc2ccc(F)cc2)cc(C)c1O,3,-37,13,-1,-14,30,x,x
Cc1ccsc1C(=O)N1CCCC(N(C)Cc2ccccc2)C1 (stereo unspecified),0,38,4,-9,-4,-3,-5,-4
O=C(CCN1C(=O)/C(=C/c2ccccc2)SC1=S)NNC(=O)c1cccnc1,11,46*,45,-2,16,60*,47*,69*
SMILES,TAAR1 ag,OX1R antag-1,OX1R antag-2,GPR7 antagonist,CHO parental Ca,TAAR1 antagonist,OX1R Fluo8 conf,CHO Ca triplic
Cc1noc(C)c1COc1ccc(C(=O)OCC(=O)N2CC(=O)Nc3ccccc32)cc1,9,82*,35,-5,-2,5,76*,-7
Cc1ccccc1NS(=O)(=O)c1cc(C(=O)NCCSC2CCCCC2)ccc1C,5,60*,21,-7,-6,35,4,-12
CNc1nc(-c2ccc3c(c2)CCN3C(=O)c2ccccc2F)c(C)s1,-2,-17,16,-13,-6,25,x,x
CCOC(=O)[C@]12CCCC=C1N(CCC1=CCCCC1)C(=O)[C@H](CC(=O)NCc1ccc(C)o1)C2,3,x,x,x,x,-13,x,x
CCOC(=O)c1oc2ccc(S(=O)(=O)Nc3ccc4c(c3)n(C)c(=O)n4C)cc2c1C,8,47*,25,-22,17,4,-6,3
CC(C)c1ccc(CNc2cc(N3CCCC3)ccc2[N+](=O)[O-])cc1,1,53*,8,1,8,-8,-7,39*
COc1ccc(C(C(=O)NC2CCCC2)N(Cc2cccnc2)C(=O)Cc2cccs2)c(OC)c1 (stereo unspecified),1,-22,8,-2,-21,-11,x,x
CCN(CC(=O)NCc1ccc(F)cc1)C(=O)CCNS(=O)(=O)c1cccc(C)c1,0,6,0,x,-4,11,x,x
COc1ccc(CNC(=O)Cc2nn(C)c(=O)c3ccccc23)cc1,13,30,35,1,15,3,17,33*
COc1ccc(C(=O)COC(=O)/C=C/c2ccc(S(=O)(=O)Nc3cccc(S(N)(=O)=O)c3)cc2)cc1,5,11,9,-3,10,19,x,x
Cc1cc(C)c(NC(=S)NC(NC(=O)c2ccccc2)C(Cl)(Cl)Cl)c(C)c1 (stereo unspecified),9,6,45,0,3,13,x,x
NS(=O)(=O)c1cccc(NC(=O)Nc2ccc(Cl)cc2)c1,27,30,32,-7,27,14,23,20
CC(c1ccccc1)C(Cc1nc2ccccc2[nH]1)c1nc2ccccc2[nH]1 (stereo unspecified),x,45*,36,-5,6,x,7,-20
CCC(C)Sc1ccc([C@H]2N[C@@](C)(C(=O)OC)[C@H]3C(=O)N(CC)C(=O)[C@@H]23)cc1 (stereo partly specified),1,-28,27,x,-5,5,x,x

# Bioassay records as filed in PubChem.
